Reference: ChEMBL document CHEMBL1949609, “Synthesis and biological evaluation of novel sinomenine derivatives as anti-inflammatory agents” (Eur J Med Chem, 2012)
The source made the active and inactive calls. The calls are words filed in the database; no cut-off is given here.

How the values were obtained:
RAW264.7 [1] = experiment: Antiinflammatory activity in mouse RAW264.7 cells assessed as inhibition of LPS-induced TNFalpha production at 10 uM after 6 to 24 hrs by ELISA; type: functional, cell-based
In short: (§1)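 RAW264.7 cells (DMEM, 5% FBS, 37 °C, 5% CO2) were exposed to compound at 10 µM plus LPS 500 ng/mL at the same time, with 0.1% DMSO final. Supernatant TNF-α and IL-6 were measured by ELISA at 6, 12 and 24 h.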

RAW264.7 [2] = experiment: Antiinflammatory activity in mouse RAW264.7 cells assessed as inhibition of LPS-induced nitric oxide production after 24 hrs by Griess method; type: functional, cell-based; settings: RAW264.7, 24 h
In short: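 Cells were treated with compound (0.5–100 µM; 0.1% DMSO final) and LPS 500 ng/mL together for 24 h. Nitrite in the medium was read with Griess reagent (10 min, room temperature, dark) at OD540. IC50 comes from three separate experiments, each in triplicate.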

RAW264.7 [3] = experiment: Cytotoxicity against mouse RAW264.7 cells after 24 hrs by MTT assay; type: cell-based; settings: RAW264.7, 24 h
In short: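 Growth of non-LPS RAW264.7 cells was measured by MTT after 24 h with compound: MTT for 4 h, formazan dissolved in DMSO, OD570. Untreated cells were set as 100% viability. IC50 is the concentration giving 50% growth inhibition.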

RAW264.7 [4] = experiment: Antiinflammatory activity in mouse RAW264.7 cells assessed as inhibition of LPS-induced IL-6 production at 10 uM after 6 to 24 hrs by ELISA; type: functional, cell-based; in short: as §1
Mus musculus [5] = experiment: Antiinflammatory activity in BALB/c mouse assessed as increase in survival rate at 15 mg/kg, ip QD administered 3 days prior to LPS challenge measured after 19 hrs; type: functional; settings: route intraperitoneal
In short: (§2)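 Balb/c mice (~20 g), 10 per group, given compound in olive oil at 15 mg/kg i.p. once daily for 3 days, then LPS 20 mg/kg i.p. Cumulative survival was followed after LPS and analysed by Kaplan–Meier against LPS-only mice.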

RAW264.7 [6] = experiment: Antiinflammatory activity in mouse RAW264.7 cells assessed as inhibition of LPS-induced TNFalpha production at 10 uM after 24 hrs by ELISA (reference value: 10124 +/- 1137.2 pg/ml); type: functional; in short: as §1
RAW264.7 [7] = experiment: Antiinflammatory activity in mouse RAW264.7 cells assessed as inhibition of LPS-induced TNFalpha production at 10 uM after 6 hrs by ELISA (reference value: 2646.1 +/- 499.8 pg/ml); type: functional; in short: as §1
[8] = target: T1, NF-kappa-B inhibitor alpha (Mus musculus) (UniProt Q9Z1E3); experiment: Inhibition of LPS-induced IkappaBalpha phosphorylation in mouse RAW264.7 cells at 10 uM at 4 hrs by Western blot analysis; type: cell-based
T1 sequence (whole entry): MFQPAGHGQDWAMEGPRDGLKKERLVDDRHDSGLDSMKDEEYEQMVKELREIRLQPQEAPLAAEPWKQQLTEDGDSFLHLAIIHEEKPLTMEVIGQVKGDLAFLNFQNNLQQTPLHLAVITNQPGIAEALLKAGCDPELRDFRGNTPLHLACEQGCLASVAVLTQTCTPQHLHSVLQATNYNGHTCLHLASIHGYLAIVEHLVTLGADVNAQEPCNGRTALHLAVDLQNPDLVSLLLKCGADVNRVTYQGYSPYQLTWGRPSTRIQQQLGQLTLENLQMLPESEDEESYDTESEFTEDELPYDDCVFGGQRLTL
In short: (§3)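 Cells were given compound at 10 µM with LPS 500 ng/mL and lysed (Triton X-100 buffer) at 2, 4 and 6 h. Protein was quantified by BCA, run on 10% SDS-PAGE and transferred to PVDF. Blots were probed for total and phosphorylated JNK, ERK1/2, p38, NF-κB p65 and IκBα.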

RAW264.7 [9] = experiment: Antiinflammatory activity in mouse RAW264.7 cells assessed as inhibition of LPS-induced IL-6 production at 10 uM after 12 hrs by ELISA (reference value: 2145.1 +/- 368.7 pg/ml); type: functional; in short: as §1
Mus musculus [10] = experiment: Antiinflammatory activity in BALB/c mouse assessed as decrease in LPS-induced serum TNFalpha level at 15 mg/kg, ip QD administered 3 days prior to LPS challenge measured after 3 hrs by ELISA; type: functional, organism-based; set-up: dose 15 mg/kg
In short: (§4)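 Balb/c mice were dosed i.p. at 15 mg/kg daily for 3 days (olive oil vehicle) before LPS 20 mg/kg i.p. Blood was drawn 3 h after LPS, and serum TNF-α and IL-6 were measured by ELISA. n = 6.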

RAW264.7 [11] = experiment: Inhibition of LPS-induced JNK phosphorylation in mouse RAW264.7 cells at 10 uM after 4 to 6 hrs by Western blot analysis; type: cell-based; in short: as §3
RAW264.7 [12] = experiment: Inhibition of MAPK-mediated NFkappa B subunit p65 phosphorylation in LPS-stimulated mouse RAW264.7 cells at 10 uM after 4 to 6 hrs by Western blot analysis; type: cell-based; in short: as §3
[13] = target: Transcription factor p65 (Mus musculus) (UniProt Q04207); experiment: Inhibition of NF-kappaB subunit p65 DNA binding activity in LPS-stimulated mouse RAW264.7 cells at 5 to 20 uM by luciferase reporter gene assay; type: cell-based
Sequence of Transcription factor p65 (Mus musculus) (Q04207 whole entry): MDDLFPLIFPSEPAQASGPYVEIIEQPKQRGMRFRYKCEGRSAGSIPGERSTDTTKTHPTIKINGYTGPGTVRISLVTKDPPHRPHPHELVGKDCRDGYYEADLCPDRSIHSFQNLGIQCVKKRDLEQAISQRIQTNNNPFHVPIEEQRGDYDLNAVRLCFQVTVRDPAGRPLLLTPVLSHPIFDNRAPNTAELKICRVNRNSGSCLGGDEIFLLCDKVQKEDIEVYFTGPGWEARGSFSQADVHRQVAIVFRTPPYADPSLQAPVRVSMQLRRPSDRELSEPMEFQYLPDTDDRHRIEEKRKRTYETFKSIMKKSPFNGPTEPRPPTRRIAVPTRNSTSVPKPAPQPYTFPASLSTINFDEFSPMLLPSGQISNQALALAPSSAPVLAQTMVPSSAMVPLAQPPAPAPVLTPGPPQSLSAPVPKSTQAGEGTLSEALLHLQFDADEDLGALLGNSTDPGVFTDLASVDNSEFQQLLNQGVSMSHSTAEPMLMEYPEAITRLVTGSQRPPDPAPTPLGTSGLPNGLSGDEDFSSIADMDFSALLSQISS

[14] = target: T2, Mitogen-activated protein kinase 1 and 3 (ERK2 and ERK1) (Mus musculus) (UniProt P63085+Q63844); experiment: Inhibition of LPS-induced Erk1/2 phosphorylation in mouse RAW264.7 cells at 10 uM after 4 to 6 hrs by Western blot analysis; type: cell-based; in short: as §3
T2 sequence (P63085 whole entry, looked up): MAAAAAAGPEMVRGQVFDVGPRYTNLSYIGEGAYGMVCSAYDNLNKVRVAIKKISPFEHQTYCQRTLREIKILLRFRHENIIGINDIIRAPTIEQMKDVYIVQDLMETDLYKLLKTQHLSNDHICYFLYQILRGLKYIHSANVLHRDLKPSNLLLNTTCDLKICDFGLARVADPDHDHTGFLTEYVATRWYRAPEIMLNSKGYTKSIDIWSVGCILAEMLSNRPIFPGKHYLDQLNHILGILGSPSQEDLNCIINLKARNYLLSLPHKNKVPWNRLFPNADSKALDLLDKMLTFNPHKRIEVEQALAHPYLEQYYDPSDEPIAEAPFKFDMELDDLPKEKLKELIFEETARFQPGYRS
T2 sequence (Q63844 whole entry, looked up): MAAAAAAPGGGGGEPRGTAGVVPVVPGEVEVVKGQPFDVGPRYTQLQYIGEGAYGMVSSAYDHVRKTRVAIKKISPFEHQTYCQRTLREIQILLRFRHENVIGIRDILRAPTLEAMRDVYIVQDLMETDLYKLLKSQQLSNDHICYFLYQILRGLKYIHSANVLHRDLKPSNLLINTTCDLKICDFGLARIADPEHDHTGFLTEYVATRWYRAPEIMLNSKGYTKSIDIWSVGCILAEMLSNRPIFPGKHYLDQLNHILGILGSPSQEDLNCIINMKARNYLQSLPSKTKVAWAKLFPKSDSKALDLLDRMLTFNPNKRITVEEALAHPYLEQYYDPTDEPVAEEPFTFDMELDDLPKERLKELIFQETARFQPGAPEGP

[15] = target: MAP kinase p38 (Mus musculus) (UniProt P47811+O08911+Q9WUI1+Q9Z1B7); experiment: Inhibition of LPS-induced MAPK p38 phosphorylation in mouse RAW264.7 cells at 10 uM after 4 to 6 hrs by Western blot analysis; type: cell-based; in short: as §3
[16] = target: Transcription factor p65 (Mus musculus) (UniProt Q04207); experiment: Inhibition of NF-kappaB subunit p65 DNA binding activity in LPS-stimulated mouse RAW264.7 cells at 5 to 20 uM by electrophoretic mobility shift assay; type: cell-based
[17] = target: T1, NF-kappa-B inhibitor alpha (Mus musculus); experiment: Inhibition of IKappaBalpha degradation in LPS-stimulated mouse RAW264.7 cells at 10 uM by Western blot analysis; type: cell-based; in short: as §3
Mus musculus [18] = experiment: Antiinflammatory activity in BALB/c mouse assessed as decrease in LPS-induced serum IL-6 level at 15 mg/kg, ip QD administered 3 days prior to LPS challenge measured after 3 hrs by ELISA; type: functional, organism-based; set-up: dose 15 mg/kg; in short: as §4
Mus musculus [19] = experiment: Antiinflammatory activity in BALB/c mouse assessed as increase in survival rate at 15 mg/kg, ip QD administered 3 days prior to LPS challenge measured after 3 hrs (reference value: 10%); type: functional; settings: route intraperitoneal
RAW264.7 [20] = experiment: Antiinflammatory activity in mouse RAW264.7 cells assessed as inhibition of LPS-induced IL-6 production at 10 uM after 6 hrs by ELISA (reference value: 1046.1 +/- 111.2 pg/ml); type: functional; in short: as §1
[21] = target: T1, NF-kappa-B inhibitor alpha (Mus musculus); experiment: Inhibition of LPS-induced IkappaBalpha phosphorylation in mouse RAW264.7 cells at 10 uM after 4 to 6 hrs by Western blot analysis; type: cell-based; in short: as §3
RAW264.7 [22] = experiment: Antiinflammatory activity in mouse RAW264.7 cells assessed as inhibition of LPS-induced TNFalpha production at 10 uM after 12 hrs by ELISA (reference value: 4126.8 +/- 282 pg/ml); type: functional; in short: as §1
RAW264.7 [23] = experiment: Antiinflammatory activity in mouse RAW264.7 cells assessed as inhibition of LPS-induced IL-6 production at 10 uM after 24 hrs by ELISA (reference value: 13412 +/- 1167.6 pg/ml); type: functional; in short: as §1
RAW264.7 [24] = experiment: Inhibition of MAPK-mediated NFkappa B subunit p65 phosphorylation in LPS-stimulated mouse RAW264.7 cells at 10 uM at 6 hrs by Western blot analysis; type: cell-based; in short: as §3
[25] = target: T1, NF-kappa-B inhibitor alpha (Mus musculus); experiment: Inhibition of IKappaBalpha degradation in LPS-stimulated mouse RAW264.7 cells at 10 uM at 4 to 6 hrs by Western blot analysis; type: cell-based; in short: as §3
[26] = target: Transcription factor p65 (Mus musculus) (UniProt Q04207); experiment: Inhibition of NF-kappaB subunit p65 DNA binding activity in LPS-stimulated mouse RAW264.7 cells at 10 uM after 24 hrs by luciferase reporter gene assay; type: cell-based
Mus musculus [27] = experiment: Antiinflammatory activity in BALB/c mouse assessed as decrease in LPS-induced mortality at 15 mg/kg, ip QD administered 3 days prior to LPS challenge; type: functional, organism-based; set-up: dose 15 mg/kg; in short: as §2
[28] = target: T1, NF-kappa-B inhibitor alpha (Mus musculus); experiment: Inhibition of LPS-induced IkappaBalpha phosphorylation in mouse RAW264.7 cells at 10 uM at 6 hrs by Western blot analysis; type: cell-based; in short: as §3
[29] = target: Transcription factor p65 (Mus musculus) (UniProt Q04207); experiment: Inhibition of NF-kappaB subunit p65 DNA binding activity in LPS-stimulated mouse RAW264.7 cells at 20 uM after 24 hrs by luciferase reporter gene assay; type: cell-based
[30] = target: Transcription factor p65 (Mus musculus) (UniProt Q04207); experiment: Inhibition of NF-kappaB subunit p65 DNA binding activity in LPS-stimulated mouse RAW264.7 cells at 10 uM after 20 mins by electrophoretic mobility shift assay; type: cell-based
In short: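 Nuclear extract (5 µg) was incubated with a biotin-labelled NF-κB consensus probe for 20 min at room temperature. Complexes were resolved on a 6% native gel in 0.5× TBE at 4 °C, then transferred to nylon and detected by chemiluminescence. Specificity was checked by 100-fold unlabelled competitor and p65 antibody supershift.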

[31] = target: T2, Mitogen-activated protein kinase 1 and 3 (ERK2 and ERK1) (Mus musculus); experiment: […] of LPS-induced Erk1/2 phosphorylation in mouse RAW264.7 cells at 10 uM after 4 to 6 hrs by Western blot analysis; type: cell-based; in short: as §3

Structure (SMILES) | IC50 (RAW264.7 [2]) [µM] | IC50 (RAW264.7 [3]) [µM] | Activity (RAW264.7 [6]) [pg/mL] | Activity (RAW264.7 [7]) [pg/mL] | Activity (RAW264.7 [9]) [pg/mL] | Activity (Mus musculus [10]) | inhibition (RAW264.7 [11]) | inhibition [15] | Activity (Mus musculus [18]) | survival at 15 mg/kg (Mus musculus [19]) [%] | Activity (RAW264.7 [20]) [pg/mL] | Activity (RAW264.7 [22]) [pg/mL] | Activity (RAW264.7 [23]) [pg/mL] | further results
COC1=C[C@@H]2[C@@H]3Cc4ccc(OC)c(O)c4[C@]2(CCN3C)CC1=O [SINOMENINE] | > 200 | > 200 | – | – | – | – | – | – | – | – | – | – | – | inhibition (RAW264.7 [1]): inactive; inhibition (RAW264.7 [4]): inactive
CCCCCCCCC(=O)Oc1c(OC)ccc2c1[C@@]13CCN(C)[C@@H](C2)[C@H]1C=C(OC)C(=O)C3 | 24.1 | 58.2 | 9728.9 | 2338.5 | 223.7 | Active | Active | Active | Active | 30 | 148.5 | 4503.8 | 486.3 | survival at 15 mg/kg (Mus musculus [5]): 30%; inhibition [8]: inactive; inhibition (RAW264.7 [12]): Active; inhibition [13]: Active; inhibition [14]: Active; inhibition [16]: Active; inhibition [17]: Active; inhibition [21]: Active
COC1=C[C@@H]2[C@@H]3Cc4ccc(OC)c(OCCCOc5c(OC)ccc6c5[C@@]57CCN(C)[C@@H](C6)[C@H]5C=C(OC)C(=O)C7)c4[C@]2(CCN3C)CC1=O | 15.2 | 41.1 | 8303.2 | 1817.6 | 1667.8 | Active | inactive | inactive | Active | 70 | 949.7 | 3501.9 | 13096.9 | inhibition (RAW264.7 [24]): Active; inhibition [25]: Active; inhibition [26]: inactive; Activity (Mus musculus [27]): Active; inhibition [28]: Active; inhibition [29]: Active; inhibition [30]: inactive; Activity [31]: Active
